High-throughput results deposited in PubChem by The Scripps Research Institute Molecular Screening Center.
ZTA counter = blocks Epstein-Barr virus ZTA, an EBNA-1 counter-screen; inhibition, % at 11 µM; ZTA-DNA binding, fluorescence polarization; actives 0.15% (n = 320,000); AID 2234; P03206; in the data active means inhibition above about 33%
Target sequence (P03206 whole entry, looked up): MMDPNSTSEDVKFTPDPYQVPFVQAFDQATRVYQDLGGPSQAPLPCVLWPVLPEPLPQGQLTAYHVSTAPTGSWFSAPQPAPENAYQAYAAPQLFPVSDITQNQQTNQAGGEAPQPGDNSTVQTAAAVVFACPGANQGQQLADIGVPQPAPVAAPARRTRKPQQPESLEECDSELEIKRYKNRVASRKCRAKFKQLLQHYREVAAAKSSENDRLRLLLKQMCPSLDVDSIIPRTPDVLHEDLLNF
HCV NS3 hel inh = HCV NS3 helicase inhibition. NS3 helicase DNA unwinding, Cy5 molecular beacon fluorescence. inhibition, % at 10.9 µM. actives 0.56% (n = 290,000). AID 1800;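 active means inhibition above the mean of all tested compounds plus 3 SD, set per campaign, cut at about 35% in these data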
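Assay system – hepatitis C virus NS3 helicase domain fragment enzyme · Buffer or medium – MOPS pH 6.5, MgCl2, DTT, Tween20, BSA · Reagent – Cy5/quencher beacon DNA duplex and ATP to start · Compound – single 10.9 µM dose · Timing – 1 h at 25 °C · Technique – Cy5 beacon fluorescence read at start and 1 h · Measure – % inhibition of unwinding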
EBNA-1 inhibitor = blocks EBNA-1 binding to DNA; EBNA-1 DNA binding, fluorescence polarization; actives 0.34% (n = 300,000); inhibition, % at 14.8 µM; in the data active means inhibition above about 28%
core dimer inh = HCV core protein dimerization inhibition; TR-FRET GST/Flag-core106 dimerization, 1536-well; inhibition, % at 5 µM; actives 0.33% (n = 300,000); AID 1899;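 active means inhibition above the mean of all tested compounds plus 3 SD, set per screening campaign, cut at about 45% in these data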
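test system = GST/Flag-tagged HCV core106 proteins | probe or stimulus = Eu donor and XL665 acceptor anti-tag antibodies | times = compound-protein-antibody incubation 4 h at 22.5 °C | signal = TR-FRET, excitation 340 nm, emission 617 and 671 nm | measure = percent inhibition of core106 dimerization signal | controls = wells lacking GST-core106 and wells with excess unlabelled core106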
PP1 counter = PP1-alpha (human) inhibition in PP5 counter-screen; AID 2235; purified PP1alpha, OMFP fluorescence; actives 0.9% (n = 320,000); P62136; inhibition, % at 6.7 µM;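 active means inhibition above the mean inhibition of all tested compounds plus 3 SD, computed separately for each screening campaign, cut at about 15% in these data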
Target sequence (P62136 whole entry, looked up): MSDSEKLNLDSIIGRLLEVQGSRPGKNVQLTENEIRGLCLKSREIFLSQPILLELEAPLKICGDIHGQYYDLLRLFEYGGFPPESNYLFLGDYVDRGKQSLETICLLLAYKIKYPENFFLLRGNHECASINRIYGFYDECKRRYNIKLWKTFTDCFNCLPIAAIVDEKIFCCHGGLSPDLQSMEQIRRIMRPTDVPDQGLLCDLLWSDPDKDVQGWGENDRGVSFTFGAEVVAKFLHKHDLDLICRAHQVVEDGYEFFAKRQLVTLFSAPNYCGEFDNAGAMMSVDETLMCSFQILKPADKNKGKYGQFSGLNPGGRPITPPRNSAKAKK
A number is an active result. Most compounds without a hit are left out; they make up all but 1.9% or so of the library.

How did N=C(N)SCc1ccc(Cl)cc1Cl do in these assays?
ZTA counter: inactive; HCV NS3 hel inh: inactive; EBNA-1 inhibitor: inactive; core dimer inh: inactive; PP1 counter: 15

Results for O=C(NCc1ccco1)C1Cc2ccccc2CN1S(=O)(=O)c1ccccc1F (stereo not given) ?
ZTA counter: inactive; HCV NS3 hel inh: inactive; EBNA-1 inhibitor: inactive; core dimer inh: 55; PP1 counter: inactive

How did COc1ccc(N2Cc3cccc(C(=O)N4CCN(C(=O)c5ccco5)CC4)c3C2=O)cc1 do in these assays?
ZTA counter: inactive; HCV NS3 hel inh: inactive; EBNA-1 inhibitor: inactive; core dimer inh: 85; PP1 counter: inactive

Results for Cc1cc(=O)oc2c(C)c(OCC(=O)NCCCN3CCOCC3)ccc12 ?
ZTA counter: inactive; HCV NS3 hel inh: inactive; EBNA-1 inhibitor: inactive; core dimer inh: inactive; PP1 counter: inactive

Results for COc1ccc(-n2nc(C(=O)NCC(=O)NCCCN3CC(C)CC(C)C3)c3ccccc3c2=O)cc1 (stereo not given) ?
ZTA counter: inactive; HCV NS3 hel inh: inactive; EBNA-1 inhibitor: inactive; core dimer inh: inactive; PP1 counter: inactive

What do the screens show for `COc1ccc(NS(=O)(=O)c2cccc(C(=O)N/N=C/c3ccc4c(c3)OCCO4)c2)cc1`?
ZTA counter: inactive; HCV NS3 hel inh: inactive; EBNA-1 inhibitor: inactive; core dimer inh: inactive; PP1 counter: 17

Results for CC1(c2ccc(OC(F)F)cc2)NC(=O)N(CC(=O)Nc2ccccc2)C1=O (stereo not given) ?
ZTA counter: inactive; HCV NS3 hel inh: inactive; EBNA-1 inhibitor: inactive; core dimer inh: inactive; PP1 counter: inactive

How did O=C(O)c1ccc(NC(=O)c2cn(-c3ccccc3)nc2-c2cccc(Cl)c2)cc1 do in these assays?
ZTA counter: inactive; HCV NS3 hel inh: inactive; EBNA-1 inhibitor: inactive; core dimer inh: inactive; PP1 counter: inactive

Results for O=c1c2ccccc2nc(N/N=C/c2ccc(O)cc2)n1O ?
ZTA counter: inactive; HCV NS3 hel inh: inactive; EBNA-1 inhibitor: inactive; core dimer inh: inactive; PP1 counter: inactive

How did Cc1ccccc1OCC(=O)NNC(=S)NC(=O)c1ccco1 do in these assays?
ZTA counter: inactive; HCV NS3 hel inh: inactive; EBNA-1 inhibitor: inactive; core dimer inh: inactive; PP1 counter: 17

How did Cc1ccc(OCCNC(=O)c2cccc(S(=O)(=O)N3CCN(C)CC3)c2)cc1 do in these assays?
ZTA counter: inactive; PP1 counter: inactive

How did CCS(=O)(=O)c1ccc(OC)c(N=Nc2ccc(O)c3ncccc23)c1 do in these assays?
ZTA counter: inactive; HCV NS3 hel inh: inactive; EBNA-1 inhibitor: inactive; core dimer inh: inactive; PP1 counter: 15.2

How did O=C(CSc1cccc(C(F)(F)F)c1)NC(=O)NCc1ccco1 do in these assays?
ZTA counter: inactive; HCV NS3 hel inh: inactive; EBNA-1 inhibitor: inactive; core dimer inh: 50.6; PP1 counter: inactive

What do the screens show for `CCCCn1nc(C(=O)Nc2ccccc2N2CCCC2)c2ccccc2c1=O`?
ZTA counter: inactive; PP1 counter: inactive

What do the screens show for `Cc1cc(C)n2c(Nc3ccc4c(c3)OCCO4)c(-c3ccco3)nc2n1`?
HCV NS3 hel inh: 60

What do the screens show for `CCOc1cc(NC(=S)NC)c(OCC)cc1NC(=O)c1cccs1`?
ZTA counter: inactive; HCV NS3 hel inh: inactive; EBNA-1 inhibitor: inactive; core dimer inh: inactive; PP1 counter: inactive

How did CCOc1ccc(C2CC(=O)NC2=O)cc1 (stereo not given) do in these assays?
ZTA counter: inactive; HCV NS3 hel inh: inactive; EBNA-1 inhibitor: inactive; core dimer inh: inactive; PP1 counter: inactive

Results for Cc1ccc(Nc2nc(-c3ccc(S(=O)(=O)N4CCOCC4)cc3)cs2)cc1Cl ?
ZTA counter: inactive; HCV NS3 hel inh: inactive; EBNA-1 inhibitor: 31; core dimer inh: inactive; PP1 counter: inactive

How did COc1ccc(OC)c(NC(=O)COC(=O)c2cc3c(s2)CCC3)c1 do in these assays?
ZTA counter: inactive; HCV NS3 hel inh: inactive; EBNA-1 inhibitor: inactive; core dimer inh: 77; PP1 counter: inactive

What do the screens show for `O=C(COC(=O)c1ccc2[nH]c3c(c2c1)CCCC3)Nc1ccccc1`?
ZTA counter: inactive; HCV NS3 hel inh: inactive; EBNA-1 inhibitor: inactive; core dimer inh: inactive; PP1 counter: inactive

How did CCN(CC)c1ccc(C=Nc2ccc(C)cc2)c(O)c1 do in these assays?
ZTA counter: inactive; HCV NS3 hel inh: inactive; EBNA-1 inhibitor: inactive; core dimer inh: inactive; PP1 counter: inactive

What do the screens show for `N=c1c2c(-c3ccccc3)c(-c3ccccc3)n(Cc3ccccc3)c2ncn1CCCn1ccnc1`?
ZTA counter: inactive; HCV NS3 hel inh: inactive; EBNA-1 inhibitor: inactive; core dimer inh: inactive; PP1 counter: 15

How did Cc1ccc(-n2c(SCC(=O)NCc3ccco3)nc3sc4c(c3c2=O)CC(C)(C)SC4)cc1 do in these assays?
ZTA counter: inactive; HCV NS3 hel inh: inactive; EBNA-1 inhibitor: inactive; core dimer inh: 68; PP1 counter: inactive

What do the screens show for `O=C(c1ccccc1F)N(NC(=O)C(O)(c1ccccc1)c1ccccc1)c1ccccc1`?
ZTA counter: inactive; HCV NS3 hel inh: inactive; EBNA-1 inhibitor: inactive; core dimer inh: inactive; PP1 counter: 17

What do the screens show for `NC(=O)c1c(NC(=O)CN2CCN(S(=O)(=O)c3ccccc3)CC2)sc2c1CCC2`?
ZTA counter: inactive; EBNA-1 inhibitor: inactive; core dimer inh: 48; PP1 counter: inactive

What do the screens show for `CCN(CC)c1ccc(N)cc1`?
ZTA counter: inactive; PP1 counter: inactive

How did CCn1c(SCC(=O)Nc2sc3c(c2C(N)=O)CCC(C)C3)nnc1-c1ccco1 (stereo not given) do in these assays?
ZTA counter: inactive; HCV NS3 hel inh: inactive; EBNA-1 inhibitor: inactive; core dimer inh: 56; PP1 counter: inactive

What do the screens show for `O=C(CSc1ccsc1[N+](=O)[O-])N1CCN(c2ccc(Cl)cc2)CC1`?
ZTA counter: inactive; HCV NS3 hel inh: inactive; EBNA-1 inhibitor: inactive; core dimer inh: 67; PP1 counter: inactive

How did S=C1NC2=C(CCCC2=C2SCCCS2)C(c2ccccc2)N1 (stereo not given) do in these assays?
ZTA counter: inactive; HCV NS3 hel inh: inactive; EBNA-1 inhibitor: inactive; core dimer inh: 48; PP1 counter: inactive

Results for N=c1c2c(-c3ccccc3)c(-c3ccccc3)n(Cc3ccco3)c2ncn1Cc1ccco1 ?
ZTA counter: inactive; HCV NS3 hel inh: inactive; EBNA-1 inhibitor: inactive; core dimer inh: inactive; PP1 counter: 16

What do the screens show for `Cc1cc(C)cc(NC(=O)C(=O)NCC2CCCN2S(=O)(=O)c2cccs2)c1` (stereo not given)?
ZTA counter: inactive; EBNA-1 inhibitor: inactive; core dimer inh: inactive; PP1 counter: inactive

Results for O=C(O)CCN1C(=O)C(=C2CCCCCC2)SC1=S ?
ZTA counter: inactive; HCV NS3 hel inh: inactive; EBNA-1 inhibitor: inactive; core dimer inh: inactive; PP1 counter: inactive

How did O=C(Nc1cc(-c2ccccc2)[nH]n1)c1ccc(Cl)cc1 do in these assays?
ZTA counter: inactive; HCV NS3 hel inh: inactive; EBNA-1 inhibitor: inactive; core dimer inh: inactive; PP1 counter: 17

How did Cc1cccc(N2C(S)=C(C#N)C(=O)NC2c2ccco2)c1 (stereo not given) do in these assays?
ZTA counter: inactive; HCV NS3 hel inh: inactive; EBNA-1 inhibitor: inactive; core dimer inh: inactive; PP1 counter: inactive
